NPY1 pot ag: human NPY-Y1 potentiation or agonism, primary screen; activation, % at 3.6 µM; NPY-Y1 expressing cells, potentiator/agonist activation; 220,000 tested, 0.37% active; P25929; in the data active = activation above about 33%, passing the limit was not always enough;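 note: cells stimulated with NPY at EC10 then isoproterenol at EC100; 0% = low agonist plus stimulus and 100% = saturating agonist plus stimulus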
NPY-Y2 antag: blocks the human neuropeptide Y Y2 receptor. P49146. NPY-Y2 expressing cells, antagonist mode. 140,000 tested, 0.99% active. AID 793. inhibition, % at 2.7 µM; in the data active = inhibition above about 17%;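 note: 0% = vehicle with agonist challenge and 100% = reference antagonist with challenge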
Target sequence (P49146 whole entry, looked up): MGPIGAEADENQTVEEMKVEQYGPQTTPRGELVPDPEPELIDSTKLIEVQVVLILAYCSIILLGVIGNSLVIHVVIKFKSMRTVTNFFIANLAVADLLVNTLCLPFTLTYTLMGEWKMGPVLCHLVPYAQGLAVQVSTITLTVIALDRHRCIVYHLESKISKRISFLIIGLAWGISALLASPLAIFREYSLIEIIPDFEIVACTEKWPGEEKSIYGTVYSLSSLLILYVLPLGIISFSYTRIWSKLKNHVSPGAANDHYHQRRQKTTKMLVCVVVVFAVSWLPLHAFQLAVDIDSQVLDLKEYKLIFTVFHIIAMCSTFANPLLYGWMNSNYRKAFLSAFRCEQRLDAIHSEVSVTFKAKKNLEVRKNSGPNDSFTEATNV
NPY Y1 blocker: antagonists of human neuropeptide Y receptor Y1; P25929; inhibition, % at 3.6 µM; 200,000 tested, 1% active; HEK293-CNG Y1 cells, membrane potential fluorescence; NPY at EC95, then isoproterenol;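 active = inhibition above the campaign mean inhibition of all tested compounds plus 3 SD, cut at about 20% in these data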;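 note: 0% = DMSO wells given NPY plus isoproterenol and 100% = isoproterenol alone without NPY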
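Material: HEK293 cells co-expressing NPY Y1 receptor and cyclic-nucleotide gated channel. Timing: compound incubation 1 h at room temperature, readout 45 min post-stimulation. Signal: fluorescence, membrane potential probe.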
NPY-Y2 PAM-ag: potentiates or activates human NPY-Y2 receptor; P49146; cells expressing NPY-Y2, potentiator/agonist read-out; activation, % at 3.6 µM; 220,000 tested, 0.45% active; AID 1359; in the data active = activation above about 27%;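 note: cells stimulated with NPY near EC25 plus isoproterenol at EC100; 0% = vehicle plus submaximal agonist and 100% = vehicle plus saturating agonist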
An asterisk follows results filed as active; nt = no result given. Compounds with a hit are over-represented: about 1.9% of the library has one in this group of screens.

SMILES | NPY1 pot ag | NPY-Y2 antag | NPY Y1 blocker | NPY-Y2 PAM-ag
CC(=O)NC1C(=O)N(CCc2ccccc2)c2ccc(Br)cc21 (stereo not given) | -19 | 23* | 23* | -7
O=C(NN(CC(O)COc1ccccc1)CC(O)COc1ccccc1)c1ccccc1 (stereo not given) | -4 | nt | nt | -14
COc1ccc(C2=NN(C(=O)CSc3nc4ccccc4s3)C(c3ccc(OC)cc3)C2)cc1 (stereo not given) | -23 | 4 | 0 | 1
CCC(=O)NC(=S)Nc1ccc(-c2nc3ccc(C)cc3s2)cc1 | 20 | 2 | -6 | 6
O=C1c2ccccc2C(=O)c2c1ccc(C(=O)N1CCCCC1)c2NCCO | 21 | -2 | 2 | 2
NC(=O)NC1NC(=O)NC1=O (stereo not given) | 8 | nt | nt | -2
O=C(c1cnccn1)N(Cc1ccco1)C1(C(=O)NC2CCCC2)CCCCC1 | 4 | 33* | 42* | -3
CCN(CC)C(=O)c1cc2c(=O)oc3ccccc3c2s1 | 69* | 3 | 0 | 58*
Cc1nc(SCC(=O)NCc2ccco2)c2c3c(sc2n1)CCCC3 | -11 | 24* | 25* | -17
CCc1ccccc1NC(=O)CN1C(=O)C2CCCN2c2ncc(Cl)cc21 (stereo not given) | -7 | 23* | 33* | -33
CCOC(=O)C1CCCN(C(=O)c2cnn3c(C(F)F)cc(-c4ccc(C)cc4)nc23)C1 (stereo not given) | -33 | 26* | 30* | -1
N=c1c2c(-c3ccccc3)c(-c3ccccc3)n(Cc3ccccc3)c2ncn1CCCn1ccnc1 | -40 | 49* | 92* | 17
C=C(C(=O)c1ccccc1)C(C)C(=C)C(=O)c1ccccc1 | 10 | 4 | 4 | 3
Cc1ccccc1CC1(CO)CCCN(C(=O)c2ccc(F)cc2)C1 (stereo not given) | -3 | nt | -2 | 2
CNC(=S)N(CCc1c(C)[nH]c2ccc(Cl)cc12)Cc1cccs1 | 49* | nt | -12 | 44*
CC(C)C(NC(=O)c1ccc(C(C)(C)C)cc1)C(=O)Nc1cccc(S(N)(=O)=O)c1 (stereo not given) | 43* | nt | -6 | 37*
Cc1nn(-c2ccccc2)c(Cl)c1/C=N/NC(=O)c1ccncc1 | -13 | nt | nt | 3
Cc1cc(NC(=O)COC(=O)c2ccccc2[N+](=O)[O-])no1 | -5 | nt | -1 | -5
S=C1NCN(Cc2cccnc2)CN1c1cccc2ccccc12 | 29 | nt | nt | 6
COc1ccc(Cn2nnnc2C(c2cccs2)N2CCN(c3ccc([N+](=O)[O-])cc3)CC2)cc1 (stereo not given) | 3 | 0 | -6 | 7
N#CC1=C(N)Oc2n[nH]c(-c3ccncc3)c2C1c1ccsc1 (stereo not given) | -13 | 4 | -2 | -8
Cc1ccc(COc2ccc(Br)cc2/C=N/O)cc1 | -22 | 15 | 14 | -25
Cc1nn(CCC(=O)NNC(=S)NCC(C)C)c(C)c1Br | 8 | 0 | -2 | 9
COc1ccc(C(=O)COc2ccc(C)cc2NC(C)=O)cc1 | 3 | nt | nt | 9
COc1ccccc1OCC(O)CNCc1ccc2c(c1)OCO2 (stereo not given) | 79* | nt | nt | 48*
SMILES | NPY1 pot ag | NPY-Y2 antag | NPY Y1 blocker | NPY-Y2 PAM-ag
CC1(C2CC(C(F)(F)F)n3nc(C(=O)O)cc3N2)CC1 (stereo not given) | 14 | nt | -1 | -10
CC(C)(C)OC(=O)COc1cc(OCC(=O)OC(C)(C)C)c2c(=O)cc(-c3ccccc3)oc2c1 | -31 | 33* | 46* | -30
Cc1c(C(=O)Nc2cccc(N(C)S(C)(=O)=O)c2)cccc1[N+](=O)[O-] | -10 | nt | 3 | 0
Clc1ccc(CN2C3=NCCCN3c3ccccc32)cc1Cl | -22 | nt | 21* | -18
CCN(CC)S(=O)(=O)c1ccc(-c2nnc(SCc3nnc(-c4ccc(C)cc4)o3)o2)cc1 | 11 | 4 | -3 | 18
CCC(C)(C(=O)NC1CCCCC1)N(CC1CCCO1)C(=O)Cc1cccs1 (stereo not given) | 0 | nt | 21* | 5
Cc1ccc(C(=O)Nc2ccccc2-c2ccccc2)cc1S(=O)(=O)Nc1cccc(C)c1C | -4 | 15 | 4 | -25
CCCCN(CCCC)CC(O)CN(c1cc([N+](=O)[O-])ccc1OC)S(=O)(=O)c1ccccc1 (stereo not given) | -28 | 20* | 23* | -4
COc1ccc(C(=O)NN(C)c2nc(C(F)(F)F)nc3ccccc23)cc1 | -16 | nt | 21* | -19
Cc1cc(Br)c(OCc2ccc(C(=O)N/N=C3\CC4CC=CC34)cc2)c(Br)c1 (stereo not given) | -17 | 7 | -3 | -14
CC(C)CC(=O)Nc1c2c(nn1-c1ccc(F)cc1)CSC2 | 93* | 3 | -4 | 100*
O=C(OC1C2CCC1C1CN(CCc3ccccc3)CC12)c1ccccc1 (stereo not given) | -26 | 42* | 44* | -14
CCc1nc(Nc2ccc3c(c2)OCO3)c2oc3ccccc3c2n1 | -21 | 2 | 2 | 10
